# Sampled rows, rich in hits. Any-hit rate of the full collection: about 1.9%.
# M4 PAM = human M4 muscarinic receptor positive allosteric modulators, primary screen, CHO-K1 cells, Fluo-8 calcium fluorescence; AID 624126, 2012; actives 0.4% (n = 360,000); Muscarinic acetylcholine receptor M4 (Homo sapiens), P08173; CHO-K1 hM4/Gqi5, ACh EC20; 0% = ACh EC20, 100% = maximal ACh; activation, % at 3 µM;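 active = activation above its plate's cutoff, the mean activation of sample wells plus 3 SD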
# M4 ag = human M4 muscarinic receptor agonists, primary screen, CHO-K1 cells, Fluo-8 calcium fluorescence | Muscarinic acetylcholine receptor M4 (Homo sapiens), P08173 | CHO-K1 hM4/Gqi5; vehicle 0%, full acetylcholine response 100% | activation, % at 3 µM | actives 0.14% (n = 360,000);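 active = activation above the run mean over all test wells plus 3 SD, cut at about 32% in these data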;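 also: peak over basal fluorescence ratio per well then scaled between controls; 0% = DMSO wells and 100% = acetylcholine at EC100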
# CHRM5 PAM = human M5 muscarinic receptor positive allosteric modulators, primary screen, CHO-K1 cells, Fluo-8 calcium fluorescence. activation, % at 3 µM. actives 0.3% (n = 360,000). AID 624038, 2012. Muscarinic acetylcholine receptor M5 (Homo sapiens), P08912. CHO-K1 hM5, ACh EC20 PAM; 0% = ACh EC20, 100% = ACh EC100;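 active = activation above the run cutoff, the mean activation of all test compounds plus 3 SD, cut at about 18% in these data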
# Target sequence (P08912 whole entry, looked up): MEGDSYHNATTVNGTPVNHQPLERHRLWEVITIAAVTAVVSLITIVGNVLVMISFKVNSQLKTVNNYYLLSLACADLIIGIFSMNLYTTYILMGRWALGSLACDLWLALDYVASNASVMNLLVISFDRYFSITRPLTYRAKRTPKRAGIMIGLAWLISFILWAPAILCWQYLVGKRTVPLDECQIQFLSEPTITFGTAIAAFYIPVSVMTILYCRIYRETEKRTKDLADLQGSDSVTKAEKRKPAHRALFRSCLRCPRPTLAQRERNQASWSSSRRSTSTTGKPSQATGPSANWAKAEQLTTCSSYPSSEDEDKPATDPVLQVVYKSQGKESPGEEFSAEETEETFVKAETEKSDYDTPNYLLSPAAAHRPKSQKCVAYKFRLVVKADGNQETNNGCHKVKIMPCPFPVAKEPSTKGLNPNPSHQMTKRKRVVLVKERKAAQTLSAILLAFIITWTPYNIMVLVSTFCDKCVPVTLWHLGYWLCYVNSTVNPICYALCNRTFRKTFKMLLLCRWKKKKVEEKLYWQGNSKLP
#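 system = human M5 receptor in CHO-K1 cells | compound = one concentration, 3 µM final (nominal) | schedule = Post-acetylcholine fluorescence recording 140 s | signal = Fluo-8 calcium dye fluorescence, kinetic read | benchmarks = low control EC20 acetylcholine (0%), high control EC100 acetylcholine (100%) | repeats = singlicate, one well per test compound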
# M5 ag = human M5 muscarinic receptor agonists, primary screen, CHO-K1 cells, Fluo-8 calcium fluorescence | CHO-K1 hM5 cells; 0% DMSO wells, 100% maximal acetylcholine response | activation, % at 3 µM | actives 0.19% (n = 360,000) | AID 624037, 2012;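 active = activation above the run's mean over test compounds plus 3 SD, cut at about 23% in these data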;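 also: signal is peak over basal fluorescence ratio across the kinetic read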
# CHRM4 antagonist = human M4 muscarinic receptor antagonists, primary screen, CHO cells, Fluo-8 calcium fluorescence | Muscarinic acetylcholine receptor M4 (Homo sapiens), P08173 | AID 624125, 2012 | actives 0.73% (n = 360,000) | CHO-hM4 cells, ACh EC80 | inhibition, % at 3 µM;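 active = inhibition above its plate's cutoff, the mean inhibition of sample wells plus 3 SD, cut at about 27% in these data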;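 also: 0% = acetylcholine EC80 with DMSO and 100% = DMSO without agonist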
# M5 antag = human M5 muscarinic receptor antagonists, primary screen, CHO cells, Fluo-8 calcium fluorescence. actives 0.59% (n = 360,000). AID 624040, 2012. inhibition, % at 3 µM. Muscarinic acetylcholine receptor M5 (Homo sapiens), P08912. CHO-hM5 cells, ACh EC80;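 active = inhibition above a per-plate cutoff, the mean of that plate's test compounds plus 3 SD, cut at about 27% in these data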;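 also: 0% = acetylcholine EC80 with DMSO and 100% = DMSO without agonist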
# * = called active by the depositor.
SMILES,M4 PAM,M4 ag,CHRM5 PAM,M5 ag,CHRM4 antagonist,M5 antag
CC(=O)Nc1ccc(-c2ccnc3c2CC(C(=O)NCc2ccco2)O3)cc1 (stereo not given),0,1,3,2,-6,-1
CC(NC(=O)c1ccc(Cl)cc1Cl)C(c1ccccc1)N1CCOCC1 (stereo not given),2,0,-3,-3,-1,7
CSCCC(NC(=O)c1ccco1)C(=O)N(C)CC(=O)Nc1c(Cl)cccc1Cl (stereo not given),15,2,13,4,0,-3
CN(C)CCN(C(=O)c1ccc(C(=O)c2ccccc2)cc1)c1nc2cc3c(cc2s1)OCCO3,3,1,0,-6,-9,7
CN(C)CCCN1c2ccccc2Sc2ccccc21,-17,7,-20,1,51*,90*
CCC(C)C(NC(=O)C1CCC(C)CC1)C(=O)NC(C(=O)OC)C(C)C (stereo not given),20*,2,-8,1,-2,-11
COc1ccccc1N1C(=O)C2C3C=CC(CC3)C2C1=O (stereo not given),-1,0,-2,-4,-13,5
COc1ccccc1NC(=O)CSc1nnc(COc2ccccc2C)o1,-24,3,4,-4,100*,6
CC1CCN(CCc2nc3cc(NC(=O)C(C)C)ccc3n2C)CC1,-16,0,-17,-7,58*,69*
CN(C)S(=O)(=O)c1ccc(C(=O)OCC(=O)Nc2cccnc2Cl)cc1,6,3,2,5,-9,13
CCOc1ccc(NC(=O)C2CCN(C(=O)C3CC(=O)N(c4ccc(C)cc4)C3)CC2)cc1 (stereo not given),19*,1,2,-3,-8,-2
CC(=O)N(CCc1ccccc1)c1ccc2c(c1)C1CC2CCN1C(=O)OCc1ccccc1 (stereo not given),-11,8,-15,0,9,25
O=C(CNC(=O)c1nc[nH]c1C(=O)N1CCNCC1)OCc1ccccc1,8,1,4,6,-9,-15
FC(F)(F)c1cccc(NC(=S)NCC2COc3ccccc3O2)c1 (stereo not given),-13,11,-19,6,8,32*
CC[N+](C)(CC)CCOC(=O)C(O)(c1ccccc1)C1CCCCC1 (stereo not given),-18,0,-18,-2,99*,98*
CCc1nc2c(OCC(=O)C(C)(C)C)cccn2c1N(C=O)Cc1ccccc1,-3,2,-3,0,4,5
CC1(C(=O)Nc2cccc3ccccc23)CC1(Br)Br (stereo not given),-45,10,-29,-10,16,31*
COC(=O)[C@H]1[C@@H](C)N(Cc2ccccc2)C(=O)N[C@H]1c1cccc(C(F)(F)F)c1,12,4,19*,5,-11,-4
S=C(Nc1cccc2ccccc12)NN1CCCCCC1,-17,-1,-27,-10,35*,9
CCOC(=O)c1ccc(NC(=O)c2ncn3c2C(=O)NC[C@H]3C)cc1,11,1,0,0,-17,1
COc1ccc(Cl)cc1NC(=O)c1nnn(CC(=O)Nc2ccc3c(c2)OCO3)c1N,20*,2,3,-3,9,-9
CCOC(=O)c1oc2ccc(CNCCO)c(Cl)c2c1C,2,1,2,-4,-1,-2
CCOc1ccc2c(c1)c(N=O)c(O)n2C,7,0,20*,0,3,3
COc1cccc(CN(C)C(=O)c2cc(-c3ccc(OC)c(OC)c3)nc3ccccc23)c1,-8,12,-13,-3,30*,28*
CCOC(=O)c1ccc(CNCc2ccccc2)cc1,-15,1,-12,-7,40*,5
SMILES,M4 PAM,M4 ag,CHRM5 PAM,M5 ag,CHRM4 antagonist,M5 antag
CC1(C(=O)NC2CCc3ccccc32)CCN1CCc1ccccc1 (stereo not given),-1,-3,-3,-3,-2,2
CN(C)CCNc1ccc(Cl)cc1[N+](=O)[O-],-13,1,-19,-10,9,30*
CCOC(=O)c1ccc2c(c1)n(CC)c(/C=C/N(C)c1ccccc1)[n+]2CC,-7,0,4,-1,-2,-5
CC(=O)CC(=O)Nc1ccc(Nc2ccccc2)cc1,-12,2,-2,0,30*,-1
Cc1ccc(C)c(N/C(N)=N/c2nc(C)cc(C)n2)c1,-41,91*,-16,30*,66*,21
COC(=O)[C@]12CCCCC=C1N(CCC1=CCCCC1)C(=O)[C@H](CC(=O)N1CCCC1)C2,-3,9,-3,5,0,0
Cc1ccc(NC(=O)c2cc(NC(=O)c3ccco3)ccc2N2CCOCC2)cc1,1,8,-9,1,-2,0
Cc1cccc(-n2ncc3c(N4CCOCC4)ncnc32)c1,7,6,-1,3,-11,-4
CCOc1ccccc1NC(=O)COC(=O)Cc1cccs1,-15,-3,6,-2,100*,-13
CC(=O)c1cn(CCOc2cc(C)ccc2C)c2ccccc12,-17,12,-23,0,17,33*
CC1CN(C)C(C)c2c1oc1ccc(N)cc21 (stereo not given),5,1,20*,-1,-10,-3
O=C1CSC(=S)N1/N=C/c1cc(Br)c(O)c(Br)c1,-30,401*,-20,200*,54*,48*
O=C1CC(c2nc3ccccc3[nH]2)CN1c1ccccc1F (stereo not given),-14,2,-14,-1,78*,-2
CCCNC(=O)c1ccc(N2CCC3(CC2)CC(c2cccc(Br)c2)=NO3)c([N+](=O)[O-])c1,-8,11,-26,2,33*,17
O=C(NC(Cc1ccccc1)C(=O)O)/C(=C\c1ccc(Br)cc1)NC(=O)c1ccc(Br)o1 (stereo not given),-4,0,6,2,15,-8
COc1cc(C2C=C(c3cccs3)Nc3ncnn32)cc(OC)c1OC (stereo not given),-14,34*,-9,19,10,16

# Assay outcomes (PubChem BioAssay)
